According to ChEMBL document CHEMBL1155063 (Bioorg Med Chem, 2008):

Tests used:
SK-MEL-28 = assay: Cytotoxicity against human SK-MEL-28 cells at 10 uM after 48 hrs by MTT assay; format: functional; settings: SK-MEL-28, 48 h, values are per cent of control
In short: (§1)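 Single-dose screen on the NCI 60-cell-line panel, run to the Developmental Therapeutics Program protocol (one-dose mean graph). Each value is the growth percentage of treated cells against untreated control cells.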

SK-MEL-5 = assay: Cytotoxicity against human SK-MEL-5 cells at 10 uM after 48 hrs by MTT assay; format: functional; settings: SK-MEL-5, 48 h, values are per cent of control; in short: as §1
NCI-H522 = assay: Growth percent of human NCI-H522 cells at 10 uM after 48 hrs by MTT assay; settings: NCI-H522, 48 h
Malme-3M = assay: Cytotoxicity against human MALME3M cells at 10 uM after 48 hrs by MTT assay; format: functional; settings: values are per cent of control; in short: as §1
SK-OV-3 = assay: Cytotoxicity against human SKOV3 cells at 10 uM after 48 hrs by MTT assay; format: functional; settings: SK-OV-3, 48 h; in short: as §1
COLO 205 = assay: Cytotoxicity against human COLO205 cells at 10 uM after 48 hrs by MTT assay; format: functional; settings: COLO 205, 48 h, values are per cent of control; in short: as §1
HL-60 = assay: Cytotoxicity against human HL60 cells at 10 uM after 48 hrs by MTT assay; format: functional; settings: HL-60, 48 h; in short: as §1
OVCAR-3 = assay: Cytotoxicity against human OVCAR-3 cells at 10 uM after 48 hrs by MTT assay; format: functional; settings: OVCAR-3, 48 h; in short: as §1
[1] = molecular target: T1, Telomerase reverse transcriptase (Homo sapiens, UniProt O14746); assay: Effect on human TERT expressed in H1299 cells at 10 uM after 24 hrs by SEAP assay relative to control
T1 sequence (O14746 whole entry): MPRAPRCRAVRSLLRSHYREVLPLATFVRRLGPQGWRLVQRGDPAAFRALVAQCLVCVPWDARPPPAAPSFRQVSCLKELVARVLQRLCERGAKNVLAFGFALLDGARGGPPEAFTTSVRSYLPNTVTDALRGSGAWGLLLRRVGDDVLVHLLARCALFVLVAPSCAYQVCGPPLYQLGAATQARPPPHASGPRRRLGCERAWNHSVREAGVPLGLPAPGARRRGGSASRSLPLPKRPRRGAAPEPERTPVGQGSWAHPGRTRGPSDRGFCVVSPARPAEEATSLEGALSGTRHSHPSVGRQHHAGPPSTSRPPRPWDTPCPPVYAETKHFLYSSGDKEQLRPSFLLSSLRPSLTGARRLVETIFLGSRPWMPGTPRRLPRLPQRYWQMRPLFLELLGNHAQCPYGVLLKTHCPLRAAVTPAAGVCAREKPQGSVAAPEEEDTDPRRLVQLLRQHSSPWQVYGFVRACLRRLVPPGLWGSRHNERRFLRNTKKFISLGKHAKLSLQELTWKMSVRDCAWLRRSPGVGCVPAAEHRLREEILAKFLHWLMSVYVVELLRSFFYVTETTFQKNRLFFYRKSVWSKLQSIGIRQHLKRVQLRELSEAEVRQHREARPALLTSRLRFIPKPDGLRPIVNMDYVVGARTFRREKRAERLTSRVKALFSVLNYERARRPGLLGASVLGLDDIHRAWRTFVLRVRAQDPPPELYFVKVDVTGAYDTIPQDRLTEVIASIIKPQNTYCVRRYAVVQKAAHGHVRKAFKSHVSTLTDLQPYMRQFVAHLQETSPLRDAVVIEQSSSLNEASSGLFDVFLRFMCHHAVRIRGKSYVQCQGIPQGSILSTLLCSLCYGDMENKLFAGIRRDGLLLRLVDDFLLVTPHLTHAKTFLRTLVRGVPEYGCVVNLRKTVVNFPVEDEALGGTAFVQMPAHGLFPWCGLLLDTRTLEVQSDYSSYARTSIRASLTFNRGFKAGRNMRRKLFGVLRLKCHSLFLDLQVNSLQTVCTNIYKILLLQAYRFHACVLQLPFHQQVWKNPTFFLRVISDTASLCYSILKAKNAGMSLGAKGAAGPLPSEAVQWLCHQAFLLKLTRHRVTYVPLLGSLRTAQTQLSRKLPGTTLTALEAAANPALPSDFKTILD

NCI-H226 = assay: Cytotoxicity against human NCI-H226 cells at 10 uM after 48 hrs by MTT assay; format: functional; settings: NCI-H226, 48 h; in short: as §1
[2] = Cytotoxicity against human CAK1-1 cells at 10 uM after 48 hrs by MTT assay; format: functional; settings: CAK1-1, 48 h; in short: as §1
[3] = molecular target: T1, Telomerase reverse transcriptase; assay: Effect on human TERT expressed in H1299 cells at 100 uM after 24 hrs by SEAP assay relative to control
K562 = assay: Cytotoxicity against human K562 cells at 10 uM after 48 hrs by MTT assay; format: functional; settings: K562, 48 h; in short: as §1
NCI-H23 = assay: Cytotoxicity against human NCI-H23 cells at 10 uM after 48 hrs by MTT assay; format: functional; settings: NCI-H23, 48 h; in short: as §1
[4] = Cytotoxicity against human TERT immortalized BJ1 cells at 100 uM after 48 hrs by MTT assay relative to control; format: cell-based, BJ
In short: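 hTERT-immortalized BJ1 fibroblasts were grown in DMEM with 10% FCS, 1 mM pyruvate and 4 mM […]. Cells (about 2 × 10^3 per well) were seeded and held 24 h at 37 °C. Compounds were freshly dissolved in DMSO, diluted into medium and left on the cells 48 h. MTT was added for 4 h, then SDS/DMF lysis buffer for 16 h. Absorbance was read at 550 nm and expressed relative to untreated cells (100%).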

OVCAR-5 = assay: Cytotoxicity against human OVCAR5 cells at 10 uM after 48 hrs by MTT assay; format: functional; settings: OVCAR-5, 48 h; in short: as §1
PC-3 = assay: Cytotoxicity against human PC3 cells at 10 uM after 48 hrs by MTT assay; format: functional; settings: PC-3, 48 h, values are per cent of control; in short: as §1
SK-MEL-2 = assay: Cytotoxicity against human SK-MEL-2 cells at 10 uM after 48 hrs by MTT assay; format: functional; settings: SK-MEL-2, 48 h, values are per cent of control; in short: as §1
KM12 = assay: Cytotoxicity against human KM12 cells at 10 uM after 48 hrs by MTT assay; format: functional; settings: KM12, 48 h; in short: as §1
NCI/ADR-RES = assay: Cytotoxicity against human NCI/ADR-RES cells at 10 uM after 48 hrs by MTT assay; format: functional; in short: as §1
U-251 = assay: Cytotoxicity against human U251 cells at 10 uM after 48 hrs by MTT assay; format: functional; settings: U-251, 48 h, values are per cent of control
In short: (§2)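 Single-dose screen in the NCI 60-cell-line panel, run according to the Developmental Therapeutics Program protocol (one-dose mean graph). The result is the growth percentage of treated cells relative to untreated control cells.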

SNB-19 = assay: Cytotoxicity against human SNB19 cells at 10 uM after 48 hrs by MTT assay; format: functional; settings: SNB-19, 48 h, values are per cent of control; in short: as §1
HCT-116 = assay: Growth percent of human HCT116 cells at 10 uM after 48 hrs by MTT assay; settings: HCT-116, 48 h
SR = assay: Cytotoxicity against human SR cells at 10 uM after 48 hrs by MTT assay; format: functional; in short: as §2
NCI-H322M = assay: Cytotoxicity against human NCI-H322M cells at 10 uM after 48 hrs by MTT assay; format: functional; in short: as §1
HCC 2998 = assay: Growth percent of human HCC2998 cells at 10 uM after 48 hrs by MTT assay; settings: HCC 2998, 48 h
SF-295 = assay: Cytotoxicity against human SF295 cells at 10 uM after 48 hrs by MTT assay; format: functional; settings: SF-295, 48 h, values are per cent of control; in short: as §1
HOP-92 = assay: Cytotoxicity against human HOP92 cells at 10 uM after 48 hrs by MTT assay; format: functional; settings: HOP-92, 48 h; in short: as §1
A498 = assay: Cytotoxicity against human A498 cells at 10 uM after 48 hrs by MTT assay; format: functional; settings: A498, 48 h; in short: as §1
LOX IMVI = assay: Cytotoxicity against human LOXIMVI cells at 10 uM after 48 hrs by MTT assay; format: functional; settings: values are per cent of control; in short: as §1
Hs-578T = assay: Cytotoxicity against human HS578T cells at 10 uM after 48 hrs by MTT assay; format: functional; settings: values are per cent of control; in short: as §1
SW-620 = assay: Cytotoxicity against human SW620 cells at 10 uM after 48 hrs by MTT assay; format: functional; settings: SW-620, 48 h, values are per cent of control; in short: as §2
MCF7 = assay: Cytotoxicity against human MCF7 cells at 10 uM after 48 hrs by MTT assay; format: functional; settings: MCF7, 48 h, values are per cent of control; in short: as §1
HOP-62 = assay: Cytotoxicity against human HOP62 cells at 10 uM after 48 hrs by MTT assay; format: functional; settings: HOP-62, 48 h; in short: as §1
SF-539 = assay: Cytotoxicity against human SF539 cells at 10 uM after 48 hrs by MTT assay; format: functional; settings: SF-539, 48 h, values are per cent of control; in short: as §1

| Structure (SMILES) | growth, % of control at 10 µM (SK-MEL-28) | growth, % of control at 10 µM (SK-MEL-5) | growth percent at 10 µM (NCI-H522) | growth, % of control at 10 µM (Malme-3M) | growth percent at 10 µM (SK-OV-3) | growth, % of control at 10 µM (COLO 205) | growth percent at 10 µM (HL-60) | growth percent at 10 µM (OVCAR-3) | residual activity [1] | growth percent at 10 µM (NCI-H226) | growth percent at 10 µM [2] | residual activity [3] | growth percent at 10 µM (K562) | growth percent at 10 µM (NCI-H23) | viability at 48 h, 100 µM [4] | growth percent at 10 µM (OVCAR-5) | growth, % of control at 10 µM (PC-3) | growth, % of control at 10 µM (SK-MEL-2) | growth percent at 10 µM (NCI/ADR-RES) | growth, % of control at 10 µM (U-251) | other results |
| --- | --- | --- | --- | --- | --- | --- | --- | --- | --- | --- | --- | --- | --- | --- | --- | --- | --- | --- | --- | --- | --- |
| O=C1c2ccc(NC(=O)C3CC3)cc2C(=O)c2cc(NC(=O)C3CC3)ccc21 | 109% | 75.7% | 89.4% | 91.8% | 93.2% | 91.9% | 62.5% | 103% | 81% | 101% | 88.4% | 81% | 91.6% | 95.8% | 47% | 112% | 107% | 16.9% | 90.8% | 72.6% | growth percent at 10 µM (KM12): 92.7%; growth, % of control at 10 µM (SNB-19): 98.8%; growth percent at 10 µM (HCT-116): 87.1%; growth percent at 10 µM (SR): 1.69%; growth percent at 10 µM (NCI-H322M): 106%; growth percent at 10 µM (HCC 2998): 132%; growth, % of control at 10 µM (SF-295): 86.6%; growth percent at 10 µM (HOP-92): 86.2%; growth percent at 10 µM (A498): 92.3%; growth, % of control at 10 µM (LOX IMVI): 90.3%; growth, % of control at 10 µM (Hs-578T): 119%; growth, % of control at 10 µM (SW-620): 105%; growth, % of control at 10 µM (MCF7): 77.4%; growth percent at 10 µM (HOP-62): 91.6%; growth, % of control at 10 µM (SF-539): 93.2% |
| CN(C)CC(=O)Nc1ccc2c(c1)C(=O)c1cc(NC(=O)CN(C)C)ccc1C2=O | 32.1% | 82.6% | 61.8% | 96.2% | 70.3% | -73.6% | -65% | 43.6% | 40% | 89.1% | 59.3% | 21% | 34.9% | 51.8% | 39% | 73.2% | 59% | -30.4% | 47.8% | 16.1% | growth, % of control at 10 µM (KM12; values are per cent of control): 67%; growth, % of control at 10 µM (SNB-19): 79.6%; growth percent at 10 µM (HCT-116): 19.1%; growth percent at 10 µM (SR): -46.5%; growth percent at 10 µM (NCI-H322M): 32.4%; growth percent at 10 µM (HCC 2998): -74%; growth, % of control at 10 µM (SF-295): -83.5%; growth percent at 10 µM (HOP-92): 56.1%; growth percent at 10 µM (A498): -6.39%; growth, % of control at 10 µM (LOX IMVI): -52.3%; growth, % of control at 10 µM (Hs-578T): -6.11%; growth, % of control at 10 µM (SW-620): 23.4%; growth, % of control at 10 µM (MCF7): 7.92%; growth percent at 10 µM (HOP-62): 29%; growth, % of control at 10 µM (SF-539): -3.72% |
